SMILES strings stand for the structures.

The assay relates to Rattus norvegicus. Description: Compound was evaluated for its antiallergic activity in rat passive cutaneous anaphylaxis (PCA) test by the intravenous administration. Format: functional. In outline:
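Male Sprague–Dawley rats (250–300 g) sensitized intradermally on shaved backs with six twofold dilutions (typically 1:4–1:128) of rat anti-ovalbumin serum in 0.9% saline. After 72 h, compound given iv to groups of six just before iv challenge with 1% ovalbumin plus pontamine sky-blue. Killed at 20 min and wheal diameters measured. Inhibition computed against vehicle controls; ED50 from log-dose regression with 95% confidence limits.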

Usually ED50 stands for the midpoint of the dose-response relation. Take `O=C1c2ccccc2S(=O)(=O)c2[nH]nnc21`: the ED50 turned out to be 6.14 mg/kg.

`O=c1c2ccccc2[s+]([O-])c2[nH]nnc12` (stereo not given): the ED50 is 1.23 mg/kg.

In the case of `Cc1cc2sc3nnnc-3c(O)c2cc1C`, the 50% effect level (ED50) was put at a dose of 0.43 mg/kg.

In the case of `Cc1ccc2c(c1)C(=O)c1[nH]nnc1S2(=O)=O`, the 50% effect level (ED50) was put at a dose of 5.88 mg/kg.

As to `Cc1cc2c(cc1C)S(=O)(=O)c1nn[nH]c1C2=O`, the 50% effective dose (ED50) turned out to be 0.6 mg/kg.

In the case of `Cc1ccc2sc3nnnc-3c(O)c2c1C`, the 50% effect level (ED50) was put at a dose of 3.18 mg/kg.

The compound `Oc1c2nnnc-2sc2ccccc12` yielded a 50% effective dose (ED50) of 1.43 mg/kg.

For the compound `COc1ccc2sc3nnnc-3c(O)c2c1`, the ED50 worked out at 1.59 mg/kg.

In turn, `Cc1ccc2c(c1C)C(=O)c1[nH]nnc1S2(=O)=O` yielded an ED50 above 1 mg/kg.

On to `Cc1ccc2sc3nnnc-3c(O)c2c1`, for which the ED50 was determined as 11.4 mg/kg.
